Source: ChEMBL document CHEMBL2046300, “A laccase-catalysed one-pot synthesis of aminonaphthoquinones and their anticancer activity” (2012)

How the values were obtained:
Format in all cases: functional
[1] = tested on: TK-10; assay: Antiproliferative activity against human TK10 cells after 48 hrs by SRB assay; settings: TK-10, 48 h; for CC50: read-out: LC50 (the source's name)
Outline: (§1)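 Cells kept as monolayers in RPMI with 5% FBS, 2 mM L-glutamine and 50 μg/mL gentamicin (37 °C, 5% CO2), used at passages 3–19. They were plated at 7–10 000 cells/well for 24 h, with a T0 plate TCA-fixed at drug addition. Compounds in DMSO, diluted in medium, at 5 concentrations (0.01–100 μM) for 48 h, duplicate. SRB read at 540 nm; net % growth gave GI50, TGI, LC50.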

[2] = tested on: UACC-62; assay: Antiproliferative activity against human UACC62 cells after 48 hrs by SRB assay; settings: UACC-62, 48 h; for CC50: read-out: LC50 (the source's name); outline: as §1
[3] = tested on: MCF7; assay: Antiproliferative activity against human MCF7 cells after 48 hrs by SRB assay; settings: MCF7, 48 h; for CC50: read-out: LC50 (the source's name); outline: as §1
[4] = tested on: HeLa; assay: Antiproliferative activity against human HeLa cells after 48 hrs by SRB assay; settings: for CC50: read-out: LC50 (the source's name)

SMILES | GI50 [1] | CC50 [1] | GI50 [2] | TGI [2] | CC50 [2] | GI50 [3] | TGI [3] | CC50 [3] | GI50 [4] | TGI [4] | CC50 [4] | TGI [1]
O=C(O)C1=C(Nc2ccccc2)C(=O)c2ccccc2C1=O | 74.1 µM | > 100 µM | 6.66 µM | 30.7 µM | 73.1 µM | 42.6 µM | > 100 µM | > 100 µM | 49.2 µM | 97.2 µM | > 100 µM | 
CC(C)c1ccc(NC2=C(C(=O)O)C(=O)c3ccccc3C2=O)cc1 | 8.38 µM | > 100 µM | 5.19 µM | 10.8 µM | 58.1 µM | 37.7 µM | > 100 µM | > 100 µM | 38.3 µM | 73 µM | > 100 µM | 63.6 µM
O=C(O)C1=C(Nc2ccc(CCO)cc2)C(=O)c2ccccc2C1=O | 91.1 µM | > 100 µM | 7.17 µM | 35.3 µM | 72 µM | 54.9 µM | > 100 µM | > 100 µM | 72.5 µM | > 100 µM | > 100 µM | > 100 µM
N#Cc1cccc(NC2=C(C(=O)O)C(=O)c3ccccc3C2=O)c1 | 23.7 µM | > 100 µM | 3.99 µM | 7.17 µM | 19.3 µM | 15.1 µM | 53.8 µM | 92.4 µM | 16 µM | 49.1 µM | 82.3 µM | 76.2 µM
O=C(O)C1=C(Nc2cccc(Cl)c2)C(=O)c2ccccc2C1=O | 35.9 µM | > 100 µM | 17 µM | 49.1 µM | 81.2 µM | 43.2 µM | > 100 µM | > 100 µM | 37.3 µM | 70.7 µM | > 100 µM | > 100 µM
O=C(O)C1=C(Nc2ccc(Cl)cc2)C(=O)c2ccccc2C1=O | 13 µM | > 100 µM | 3.98 µM | 7.83 µM | 55.1 µM | 17.2 µM | 55.1 µM | 93 µM | 24.8 µM | 55.4 µM | 86.1 µM | 79 µM
O=C(O)C1=C(Nc2ccccc2Cl)C(=O)c2ccccc2C1=O | 80.7 µM | > 100 µM | 31 µM | 65.8 µM | > 100 µM | 63.5 µM | > 100 µM | > 100 µM | 28 µM | 60.3 µM | 90.2 µM | > 100 µM
O=C(O)C1=C(Nc2ccc(F)cc2)C(=O)c2ccccc2C1=O | 46.6 µM | > 100 µM | 7.54 µM | 35 µM | 72.1 µM | 38.1 µM | 98.9 µM | > 100 µM | 36.2 µM | 67.3 µM | 98.4 µM | > 100 µM
O=C(O)C1=C(Nc2cccc(F)c2)C(=O)c2ccccc2C1=O | 24.7 µM | > 100 µM | 5.28 µM | 13.7 µM | 59.4 µM | 9.08 µM | 48.4 µM | 91 µM | 28 µM | 60.3 µM | 92.5 µM | > 100 µM
O=C(O)C1=C(Nc2ccccc2F)C(=O)c2ccccc2C1=O | 36.9 µM | > 100 µM | 5.67 µM | 23.3 µM | 65.4 µM | 9.84 µM | 50.8 µM | 92.2 µM | 47.5 µM | 97 µM | > 100 µM | > 100 µM
O=C(O)C1=C(Nc2ccc(Cl)cc2F)C(=O)c2ccccc2C1=O | 13.4 µM | > 100 µM | 4.17 µM | 7.94 µM | 40.4 µM | 21.4 µM | 54.9 µM | 88.5 µM | 25.2 µM | 55.5 µM | 85.9 µM | 93.3 µM
COc1cc([C@@H]2c3cc4c(cc3[C@@H](O[C@@H]3O[C@@H]5CO[C@@H](C)O[C@H]5[C@H](O)[C@H]3O)[C@H]3COC(=O)[C@H]23)OCO4)cc(OC)c1O [ETOPOSIDE] | 7.19 µM | > 100 µM | 0.89 µM | 52.7 µM | > 100 µM | 0.56 µM | > 100 µM | > 100 µM | 3.56 µM | 40.2 µM | 87.5 µM | 49.7 µM
